According to ChEMBL document CHEMBL1151760, “Novel high-affinity and selective biaromatic 4-substituted gamma-hydroxybutyric acid (GHB) analogues as GHB ligands: design, synthesis, and binding studies” (J Med Chem, 2008):

Legend:
[1] = molecular target: GHB high-affinity binding site (Rattus norvegicus); test: Displacement of [3H]NCS-382 from GHB high-affinity binding site in rat brain homogenate
[2] = Displacement of [3H]muscimol from GABAA receptor in rat brain synaptic membranes; type: cell membranes, Membrane
How it was run: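 Washed synaptic membranes from adult male Sprague-Dawley rat cortex and central hemispheres in 50 mM Tris-HCl pH 7.4. 100 µg protein was incubated with 5 nM [3H]muscimol and 0.1 mM displacer at 0 °C for 60 min. Nonspecific binding was set with 1 mM GABA. Bound counts were read by filtration and scintillation. Triplicates, at least two independent experiments.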

[3] = Displacement of [3H]GABA from GABAB receptor in rat brain synaptic membranes; type: cell membranes, Membrane
How it was run: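 Adult male Sprague-Dawley rat cortex and central hemisphere synaptic membranes, thawed and washed four times by homogenization in 50 mM Tris-HCl pH 7.4 and 48000g spins at 4 °C. 200 µg protein was incubated with 5 nM [3H]GABA, 40 µM isoguvacine to saturate GABAA sites, and 0.1 mM displacer in Tris-HCl with 2.5 mM CaCl2, pH 7.4, for 45 min at 25 °C. Nonspecific binding was set with 0.1 mM baclofen. Bound counts were read by filtration and scintillation.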

Structure (SMILES)	Ki [1] [nM]	pKi [1]	IC50 [2] [nM]	IC50 [3] [nM]
O=C(O)CCC(=O)c1ccc(Cc2ccccc2)cc1	15000	4.83	–	–
O=C(O)CCC(=O)c1ccc(CCc2ccccc2)cc1	8800	5.07	–	–
O=C([O-])CCC(O)c1ccc(/C=C/c2ccccn2)cc1.[Li+] (stereo unspecified)	230	6.67	–	–
O=C([O-])CCC(O)c1ccc(/C=C/c2cccc(Cl)c2)cc1.[Li+] (stereo unspecified)	79	7.11	–	–
COc1ccc(/C=C/c2ccc(C(O)CCC(=O)[O-])cc2)cc1.[Li+] (stereo unspecified)	180	6.75	–	–
O=C([O-])CCC(O)c1ccc(/C=C/c2ccncc2)cc1.[Li+] (stereo unspecified)	340	6.49	–	–
Cc1ncsc1/C=C/c1ccc(C(O)CCC(=O)[O-])cc1.[Li+] (stereo unspecified)	250	6.62	–	–
O=C(O)CCCc1ccc(CCc2ccccc2)cc1	1200	6.01	–	–
O=C([O-])CCC(O)c1ccc(/C=C/c2ccccc2)cc1.[Li+] (stereo unspecified)	160	6.79	> 100000	> 100000
O=C([O-])CCC(O)c1ccc(/C=C/c2ccccc2Cl)cc1.[Li+] (stereo unspecified)	54	7.28	–	–
O=C(O)CCC(=O)c1ccc(Br)cc1	17000	4.61	–	–
O=C([O-])CC[C@H](O)c1ccc(OCc2ccccc2I)cc1.[Li+]	220	6.66	–	–
O=C(O)CCC(O)c1ccc(OCc2cccc(Br)c2)cc1 (racemic)	51	7.32	–	–
O=C([O-])CCC(O)c1ccc(OCc2ccccc2F)cc1.[Li+] (racemic)	41	7.39	–	–
O=C([O-])CCC(O)c1ccc(OCc2ccco2)cc1.[Li+] (racemic)	200	6.72	–	–
O=C([O-])CCC(O)c1ccc(OCc2ccc(Br)cc2)cc1.[Li+] (racemic)	34	7.48	–	–
O=C([O-])CCC(O)c1ccc(OCc2ccc(F)cc2)cc1.[Li+] (racemic)	93	7.03	–	–
O=C([O-])CCC(O)c1ccc(OCc2cccs2)cc1.[Li+] (racemic)	96	7.03	–	–
O=C([O-])CCC(O)c1ccc(OCc2cccc(F)c2)cc1.[Li+] (racemic)	63	7.22	–	–
O=C([O-])CCC(O)c1ccc(-c2ccccc2)cc1.[Li+] (racemic)	440	6.36	–	–
O=C([O-])CCC(O)c1ccc(Cc2ccccc2)cc1.[Li+] (racemic)	120	6.94	–	–
O=C([O-])CCC(O)c1ccc(CCc2ccccc2)cc1.[Li+] (racemic)	75	7.13	> 100000	> 100000
O=C([O-])CCC(O)c1ccc(OCc2ccccc2Br)cc1.[Li+] (racemic)	53	7.28	–	–
O=C([O-])CCC(O)c1ccc(OCc2ccccc2)cc1.[Li+] (racemic)	110	6.96	> 100000	> 100000
O=C([O-])CCC(O)c1ccc(OCc2cccc(I)c2)cc1.[Li+] (racemic)	75	7.12	–	–
O=C([O-])CCC(O)c1ccc(OCc2ccc(I)cc2)cc1.[Li+] (racemic)	62	7.21	–	–
O=C([O-])CCC(O)c1ccc(OCc2ccccc2I)cc1.[Li+] (racemic)	60	7.22	> 100000	> 100000
O=C([O-])CC[C@@H](O)c1ccc(OCc2ccccc2I)cc1.[Li+] (racemic)	22	7.68	–	–
O=C([O-])CCC(O)c1ccc(Br)cc1.[Li+] (racemic)	1100	5.96	–	–
